Laboratory results reported in ChEMBL document CHEMBL2417459, “Chrysophaentins are competitive inhibitors of FtsZ and inhibit Z-ring formation in live bacteria” (Bioorg Med Chem, 2013).
Converted amounts (≈) assume the structure as drawn. The source made the active and inactive calls. The rule behind the calls is not given here.

Tests used:
[1] = tested on: Escherichia coli; experiment: Inhibition of recombinant Escherichia coli FtsZ GTPase activity expressed in Escherichia coli BL21 (DE3) assessed as production of inorganic phosphate up to 600 uM after 10 mins by malachite green-phosphomolybdate colorimetric assay in presence of triton X-100
Outline: (§1)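 Recombinant EcFtsZ, purified by ammonium sulfate precipitation, ion exchange and gel filtration, used at 2 µM with 0.25 mM GTP in 50 mM MES pH 6.0, 100 mM KCl, 5 mM MgCl2. Incubated 10 min at 23 °C with serially diluted inhibitor. Pi read at 635 nm by malachite green-phosphomolybdate against a standard curve to give IC50. Triton X-100 at 0.01% where stated.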

[2] = target: T1, Cell division protein FtsZ (Staphylococcus aureus) (UniProt P0A031); experiment: Inhibition of recombinant Staphylococcus aureus FtsZ GTPase activity expressed in Escherichia coli BL21 (DE3) assessed as production of inorganic phosphate up to 600 uM after 20 mins by malachite green-phosphomolybdate colorimetric assay in presence of triton X-100
T1 sequence (whole entry): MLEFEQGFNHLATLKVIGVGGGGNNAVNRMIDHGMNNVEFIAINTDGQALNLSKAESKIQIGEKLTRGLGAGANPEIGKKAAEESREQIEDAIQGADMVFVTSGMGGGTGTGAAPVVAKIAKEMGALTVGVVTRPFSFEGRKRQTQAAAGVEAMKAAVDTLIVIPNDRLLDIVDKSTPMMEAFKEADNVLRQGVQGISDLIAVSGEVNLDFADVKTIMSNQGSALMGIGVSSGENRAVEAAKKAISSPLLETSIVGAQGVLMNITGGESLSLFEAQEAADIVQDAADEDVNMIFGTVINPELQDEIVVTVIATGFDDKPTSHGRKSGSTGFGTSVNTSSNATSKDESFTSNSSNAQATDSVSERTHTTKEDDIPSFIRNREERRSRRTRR
Outline: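 Recombinant SaFtsZ at 6 µM with 0.25 mM GTP in 50 mM MES pH 6.0, 100 mM KCl, 5 mM MgCl2, plus 0.01% Triton X-100. Incubated 20 min at 30 °C with serially diluted inhibitor. Pi measured at 635 nm by malachite green-phosphomolybdate against a standard curve.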

[3] = target: T2, Cell division protein FtsZ (Bacillus subtilis) (UniProt A5Z1V5); experiment: Inhibition of Bacillus subtilis SU570 GFP-fused FtsZ assessed as perturbation of Z-ring formation at 12 uM after 60 mins by fluorescence microscopic analysis
T2 sequence (whole entry): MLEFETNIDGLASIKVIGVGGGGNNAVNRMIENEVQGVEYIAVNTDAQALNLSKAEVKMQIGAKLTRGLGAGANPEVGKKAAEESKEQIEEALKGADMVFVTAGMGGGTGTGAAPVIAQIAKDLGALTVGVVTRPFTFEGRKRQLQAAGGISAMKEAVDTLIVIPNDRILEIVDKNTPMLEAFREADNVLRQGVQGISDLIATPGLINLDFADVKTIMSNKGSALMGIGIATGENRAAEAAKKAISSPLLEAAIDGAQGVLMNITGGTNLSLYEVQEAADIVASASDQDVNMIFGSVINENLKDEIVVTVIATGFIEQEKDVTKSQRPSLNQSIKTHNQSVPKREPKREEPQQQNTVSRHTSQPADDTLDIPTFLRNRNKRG

[4] = target: T3, Cell division protein FtsZ (Bacillus subtilis, UniProt A5Z1V5); experiment: Inhibition of Bacillus subtilis FtsZ GTPase activity assessed as production of inorganic phosphate measured up to 60 mins by malachite green-phosphomolybdate colorimetric assay
T3 sequence (A5Z1V5 whole entry): T2 sequence (whole entry)

[5] = tested on: Escherichia coli; experiment: Inhibition of C-terminal YFP-fused Escherichia coli FtsZ cloned in Escherichia coli envA1 assessed as protein dispersion in from of patches throughout cytoplasm at 340 uM after 30 to 60 mins by fluorescence microscopic analysis
Outline: (§2)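 envA1 carrying arabinose-inducible pFtsZ-YFP grown in LB with 20 µg/mL chloramphenicol at 37 °C to OD600 ~0.2, then induced with 0.4% L-arabinose for 30 min. Cells washed in PBS/tetracycline and resuspended in LB. 1 mL aliquots treated in 1% MeOH or 1% DMSO for 30 or 60 min. Imaged by confocal fluorescence (ex 488, em 558) plus DIC, 100× objective.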

[6] = tested on: Escherichia coli; experiment: Inhibition of C-terminal YFP-fused Escherichia coli FtsZ cloned in Escherichia coli envA1 assessed as Z ring formation at 340 uM after 30 to 60 mins by fluorescence microscopic analysis; outline: as §2
[7] = target: T2, Cell division protein FtsZ (Bacillus subtilis); experiment: Displacement of [3H]-GTP from Bacillus subtilis FtsZ assessed as equilibrium association constant by scintillation counting assay
Outline: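 Nucleotide-free B. subtilis FtsZ (70 nM) incubated with 3H-GTP (100 nM) and competitor. FtsZ-bound label measured by co-sedimentation and scintillation counting. 3H-GTP binding constant determined separately. Data fit to a simple competition model.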

[8] = target: T2, Cell division protein FtsZ (Bacillus subtilis); experiment: Displacement of mant-GTP from Bacillus subtilis FtsZ by fluorescence anisotropy analysis
Outline: (§3)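 Nucleotide-free B. subtilis FtsZ (380 nM) with mant-GTP (500 nM), titrated with competitor. Displacement read as the change in fluorescence anisotropy and fit by least squares to a simple competition model. GTP (150 µM) served as the displacement control.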

[9] = target: T2, Cell division protein FtsZ (Bacillus subtilis); experiment: Displacement of mant-GTP from Bacillus subtilis FtsZ assessed as equilibrium association constant by fluorescence anisotropy analysis; outline: as §3
[10] = Inhibition of recombinant Escherichia coli FtsZ GTPase activity expressed in Escherichia coli BL21 (DE3) assessed as production of inorganic phosphate after 10 mins by malachite green-phosphomolybdate colorimetric assay; outline: as §1
[11] = target: T4, Cell division protein FtsZ (Staphylococcus aureus, UniProt P0A031); experiment: Inhibition of recombinant Staphylococcus aureus FtsZ GTPase activity expressed in Escherichia coli BL21 (DE3) assessed as production of inorganic phosphate after 20 mins by malachite green-phosphomolybdate colorimetric assay
T4 sequence (P0A031 whole entry): T1 sequence (whole entry)
Outline: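 SaFtsZ (recombinant; stored at −80 °C in 50 mM Tris pH 7.4, 50 mM KCl, 1 mM EDTA, 10% glycerol), 6 µM, with 0.25 mM GTP in 50 mM MES pH 6.0, 100 mM KCl, 5 mM MgCl₂. Run 20 min at 30 °C with serially diluted inhibitor. Pi read at 635 nm against a standard curve to give IC₅₀. DMSO control up to 8%.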

[12] = tested on: Escherichia coli; experiment: Antibacterial activity against Escherichia coli K12 C600 envA1 assessed as growth inhibition after 18 hrs by microbroth dilution method; details: envA1, 18 h
[13] = tested on: Escherichia coli; experiment: Inhibition of C-terminal YFP-fused Escherichia coli FtsZ cloned in Escherichia coli envA1 assessed as mislocalization of protein in polar region at 4.9 uM after 30 to 60 mins by fluorescence microscopic analysis; outline: as §2
[14] = tested on: Escherichia coli; experiment: Inhibition of C-terminal RFP-fused Escherichia coli FtsZ cloned in Escherichia coli envA1 assessed as intact red fluorescent Z-ring formation at 680 uM after 30 to 60 mins by fluorescence microscopic analysis
Outline: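 envA1 carrying arabinose-inducible pFtsZ-tdTomato (pFtsZ-RFP), induced and treated by the same protocol, 680 µM for 30 min. Red fluorescence imaged (ex 555, em 630) alongside the yellow channel and DIC at 30 and 60 min post induction.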

[15] = tested on: Escherichia coli; experiment: Inhibition of C-terminal YFP-fused Escherichia coli FtsZ cloned in Escherichia coli envA1 assessed as mislocalization of protein throughout cell at 680 uM after 30 mins by fluorescence microscopic analysis; outline: as §2
[16] = tested on: Escherichia coli; experiment: Inhibition of C-terminal YFP-fused Escherichia coli FtsZ transformed in Escherichia coli envA1 assessed as Z ring formation at 125 uM after 30 to 60 mins by fluorescence microscopic analysis; outline: as §2
[17] = tested on: Escherichia coli; experiment: Inhibition of C-terminal YFP-fused Escherichia coli FtsZ cloned in Escherichia coli envA1 assessed as protein dispersion in from of patches throughout cytoplasm at 125 uM after 30 to 60 mins by fluorescence microscopic analysis; outline: as §2
[18] = tested on: Escherichia coli; experiment: Inhibition of C-terminal YFP-fused Escherichia coli FtsZ cloned in Escherichia coli envA1 assessed as mislocalization of protein throughout cell at 120 uM after 30 to 60 mins by fluorescence microscopic analysis; outline: as §2

COc1cc(C/C=C(/Cl)Cc2cc(O)cc(O)c2)c(OC)cc1Cl
inhibition [1]: Active
inhibition [2]: Active
inhibition [3]: Active
IC50 [4]: 70 µM
inhibition [5]: Active
inhibition [6]: Active
Ka [7]: 0.87 ×10⁵ /M
inhibition [8]: Dose-dependent effect
Ka [9]: 1.5 ×10⁵ /M
IC50 [10]: 37 µM
IC50 [11]: 38 µM
MIC50 [12]: 84 µM (≈ 31 µg/mL)

Oc1ccc(Cl)cc1Cc1cc(Cl)cc(Cc2cc(Cl)ccc2O)c1O
inhibition [13]: Active

COc1ccc2cc3[n+](cc2c1OC)CCc1cc2c(cc1-3)OCO2
inhibition [14]: inactive
inhibition [15]: Active

Oc1cc(O)c2c(c1)C/C(Cl)=C\Cc1cc(c(Cl)cc1O)Oc1c(O)cc(cc1O)C/C(Cl)=C\Cc1cc(c(Cl)cc1O)O2
inhibition [1]: Active
inhibition [2]: Active
inhibition [16]: Active
inhibition [17]: Active
IC50 [10]: 9.9 µM
IC50 [11]: 67 µM
MIC50 [12]: 27 µM (≈ 18.3 µg/mL)

CCN(CC)CCNc1nc(/C=C/c2ccc(Cl)cc2)nc2cc3ccccc3cc12
inhibition [18]: Active
